# Measured values taken from PubChem BioAssay.
# The source made the active and inactive calls.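 Rule for the calls, unless noted: active = mean duplicate potentiation above the buffer control mean plus 5 SD of buffer wells; inactive = the rest.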
# Key:
# [1] = nonspecific flux increase, KCNQ1-free cells – parental CHO cells, counter-screen for KCNQ1 potentiator project (AID 493006;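 active = duplicate-averaged activation above buffer control mean plus 5 SD of those controls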;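 for activation: fluorescence ratio of max minus min over baseline after K+ and Tl+ depolarization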); settings: parental CHO-K1 cells, FluxOR thallium flux, at 10 µM; stronger effect = higher value
# Outline: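 Assay system: parental CHO-K1 cells lacking KCNQ1, loaded with FluxOR thallium dye; timing: dye 90 min RT, compound 20 min RT; signal: kinetic thallium-flux fluorescence; repeats: duplicate wells per compound, percent values averaged; benchmarks: buffer and R-L3 controls; reagent: Potassium/thallium depolarization pulse; read-out: fluorescence change ratio scaled 0% buffer, 100% R-L3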
# [2] = target: Potassium voltage-gated channel subfamily KQT member 1 (Homo sapiens) (UniProt P51787); assay: enhancement of KCNQ1 channel thallium flux – FluxOR thallium flux, CHO cells, duplicates, confirmation (AID 493007;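 active = potentiation averaged over duplicate wells exceeding buffer-only control mean by more than 3 SD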;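 for outcome: cells depolarized by a potassium plus thallium sulfate stimulus after compound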); settings: KCNQ1 cell line, FluxOR thallium flux fluorescence, at 10 µM; stronger effect = higher value, % of reference activator effect, buffer zero
# Potassium voltage-gated channel subfamily KQT member 1 (Homo sapiens), sequence (P51787 whole entry, looked up): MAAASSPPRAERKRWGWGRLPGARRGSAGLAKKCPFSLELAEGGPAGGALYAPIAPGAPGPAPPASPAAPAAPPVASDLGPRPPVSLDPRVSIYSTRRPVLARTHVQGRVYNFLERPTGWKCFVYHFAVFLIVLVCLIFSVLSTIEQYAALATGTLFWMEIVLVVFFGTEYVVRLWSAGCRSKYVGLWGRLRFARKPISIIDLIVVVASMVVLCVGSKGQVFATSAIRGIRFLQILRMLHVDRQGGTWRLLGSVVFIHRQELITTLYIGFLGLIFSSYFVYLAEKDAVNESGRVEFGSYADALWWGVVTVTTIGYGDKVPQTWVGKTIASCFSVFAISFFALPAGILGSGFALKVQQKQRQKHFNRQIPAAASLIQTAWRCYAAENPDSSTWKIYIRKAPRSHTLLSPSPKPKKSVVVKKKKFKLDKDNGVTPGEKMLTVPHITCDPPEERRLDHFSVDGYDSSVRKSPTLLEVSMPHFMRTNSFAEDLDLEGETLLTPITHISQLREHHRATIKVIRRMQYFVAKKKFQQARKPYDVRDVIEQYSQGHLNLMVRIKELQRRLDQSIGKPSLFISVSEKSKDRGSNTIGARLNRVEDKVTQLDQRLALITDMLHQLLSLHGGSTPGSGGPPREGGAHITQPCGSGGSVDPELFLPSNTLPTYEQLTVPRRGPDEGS
# Outline: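 material = CHO cells stably expressing the KCNQ1 potassium channel | repeats = duplicate wells per compound | measure = percent activation between buffer and R-L3 responses | signal = FluxOR thallium-flux fluorescence, kinetic read | schedule = FluxOR dye loading 90 min, compound exposure 20 min, room temperature | control set = buffer and R-L3 controls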
# [3] = target: Potassium voltage-gated channel subfamily KQT member 2 (Rattus norvegicus) (UniProt O88943); assay: KCNQ2 thallium flux enhancement – KCNQ2-CHO-K1 cells, selectivity assay for KCNQ1 potentiator project (AID 493009); settings: FluxOR thallium flux fluorescence, at 10 µM; stronger effect = higher value, scaled: buffer 0, activator control 100;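 note: assay conditions were tuned for KCNQ1 rather than KCNQ2 modulators; signal is max minus min fluorescence divided by baseline after thallium stimulus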
# Potassium voltage-gated channel subfamily KQT member 2 (Rattus norvegicus), sequence (O88943 whole entry, looked up): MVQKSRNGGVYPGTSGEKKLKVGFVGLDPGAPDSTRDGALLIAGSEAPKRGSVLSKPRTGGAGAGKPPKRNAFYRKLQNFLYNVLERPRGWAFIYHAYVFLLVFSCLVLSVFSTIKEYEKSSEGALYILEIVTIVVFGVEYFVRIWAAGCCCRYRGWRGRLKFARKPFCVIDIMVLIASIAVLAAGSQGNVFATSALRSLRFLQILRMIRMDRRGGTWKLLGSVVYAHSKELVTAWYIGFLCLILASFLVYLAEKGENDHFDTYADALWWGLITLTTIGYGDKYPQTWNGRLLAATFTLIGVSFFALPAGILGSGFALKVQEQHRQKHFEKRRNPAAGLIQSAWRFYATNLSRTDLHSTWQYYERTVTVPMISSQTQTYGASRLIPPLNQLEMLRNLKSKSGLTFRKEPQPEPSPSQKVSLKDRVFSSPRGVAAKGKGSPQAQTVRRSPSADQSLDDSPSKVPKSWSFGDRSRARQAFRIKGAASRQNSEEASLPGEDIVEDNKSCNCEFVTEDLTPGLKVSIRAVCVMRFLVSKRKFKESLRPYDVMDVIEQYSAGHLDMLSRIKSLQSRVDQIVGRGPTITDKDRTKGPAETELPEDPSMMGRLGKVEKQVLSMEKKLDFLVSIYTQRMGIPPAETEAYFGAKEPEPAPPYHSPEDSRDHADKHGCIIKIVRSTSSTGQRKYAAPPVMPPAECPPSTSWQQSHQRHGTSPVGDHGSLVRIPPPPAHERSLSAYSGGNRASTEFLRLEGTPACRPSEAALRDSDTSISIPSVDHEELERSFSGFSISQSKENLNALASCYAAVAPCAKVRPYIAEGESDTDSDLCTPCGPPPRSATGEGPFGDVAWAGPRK
# [4] = target: Potassium voltage-gated channel subfamily KQT member 1 (Homo sapiens) (UniProt P51787); assay: KCNQ1 activators by electrophysiology – IonWorks patch clamp, KCNQ1-CHO cells, orthogonal assay for KCNQ1 potentiator project, confirmation (AID 493184;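 active = current rise at least 3 SD above the untreated control mean in each of two repeat wells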;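 for current potentiation: percent change of the same well's current before compound addition so 0% = no change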); settings: automated patch clamp current, at 10 µM; stronger effect = higher value
# Outline: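 Assay system – CHO cells carrying KCNQ1 · Medium – pH 7.4 external bath · Probe or stimulus – depolarizing pulse to +40 mV from -90 mV · Compound dosing – one dose, 10 µM final · Measured by – automated perforated-patch electrophysiology · Measure – % potentiation of steady-state current relative to pre-compound · Repeats – two replicates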
Compound,activation [1],potentiation [2],potentiation [3],outcome [4],outcome [1],outcome [2],outcome [3],current potentiation [4]
CC(C)CN1C(=O)/C(=C/c2cccs2)NC1=S,392% (active),180% (active),450% (active),inactive,,,,
COc1cccc2sc(Nc3nnc(-c4cccs4)o3)nc12,396% (active),250% (active),424% (active),inactive,,,,
COc1ccccc1NC(=O)C(=O)NNC(=O)COc1ccc2ccccc2c1,442% (active),174% (active),555% (active),inactive,,,,
O=C(c1ccccc1[N+](=O)[O-])N1CCN(c2ccc(N3CCOCC3)nn2)CC1,,,,inactive,inactive,inactive,inactive,
Oc1[nH]c2ccc(Br)cc2c1N=NC(=S)NCC1CCCO1 (stereo unspecified),182% (active),37.5% (active),204% (active),inactive,,,,
CCc1ccc(/C=C/C(=O)C2C(=O)c3ccccc3C2=O)cc1,284% (active),118% (active),297% (active),inactive,,,,
CC(Oc1ccccc1F)C(=O)/C=C/N(C)C (stereo unspecified),,,,inactive,inactive,inactive,inactive,
CC1CCc2c(sc3[nH]c(=S)n(C)c(=O)c23)C1 (stereo unspecified),446% (active),254% (active),552% (active),inactive,,,,
N=c1sccn1CC(=O)Nc1cc(Cl)ccc1Oc1ccccc1,,,,inactive,inactive,inactive,inactive,
CCOC(=O)Nc1ccc2c(c1)N(CCCN(C)C)c1ccccc1CC2,,,,inactive,inactive,inactive,inactive,
CCOC(=O)c1c(C)[nH]c(C(=O)Cn2nnc(-c3ccccc3Cl)n2)c1C,,,,inactive,inactive,inactive,inactive,
COc1cc(C(=O)NC(=S)NC(C)C)cc(OC)c1OC,,,,inactive,inactive,inactive,inactive,
COc1cccc(N=Nc2ccc3cccnc3c2O)c1,154% (active),29% (active),162% (active),inactive,,,,
COc1ccc(-c2csc(NC(=S)NC(=O)c3ccco3)n2)cc1,264% (active),80.5% (active),216% (active),inactive,,,,
CCOC(=O)c1sc(NC(=O)c2ccncc2)nc1C,161% (active),54% (active),166% (active),inactive,,,,
CCOC(=O)c1c(CN2CCN(CCO)CC2)n(C)c2cc(Br)c(OC)cc12,,,,inactive,inactive,inactive,inactive,
Oc1ccc(C[C@@H]2CNCCN2CCc2cc(C(F)(F)F)cc(C(F)(F)F)c2)cc1,,,,inactive,inactive,inactive,inactive,
Cc1ccc(O)c(C(=O)CC(=O)c2ccc(Cl)cc2)c1,,,,inactive,inactive,inactive,inactive,
COC(=O)c1ccc(CSc2ncnc3sc(C)c(C)c23)o1,155% (active),24% (active),163% (active),inactive,,,,
CC1CC(C)CN(Cc2nc(N)nc(Nc3ccc4ccccc4c3)n2)C1 (stereo unspecified),170% (active),43.5% (active),165% (active),inactive,,,,
O=C(NC(=S)N1CCN(c2c(Cl)cccc2[N+](=O)[O-])CC1)c1cccs1,236% (active),156% (active),375% (active),inactive,,,,
NNC(=O)c1sccc1OCc1ccc(Cl)cc1Cl,,,,inactive,inactive,inactive,inactive,

Compound,activation [1],potentiation [2],potentiation [3],outcome [4],outcome [1],outcome [2],outcome [3],current potentiation [4]
COc1cc(C(=O)NC(=S)N(CCc2ccccc2)CCc2ccccc2)cc(OC)c1OC,198% (active),104% (active),256% (active),inactive,,,,
CC(C)c1ccc(/C=N/n2c(COc3ccccc3)n[nH]c2=S)cc1,190% (active),512% (active),503% (active),inactive,,,,
S=c1nc(C2CC2)[nH]c2ccccc12,414% (active),83.5% (active),351% (active),inactive,,,,
O=C(Nn1c(Cc2cccs2)nc2ccccc2c1=O)c1cccs1,,,,inactive,inactive,inactive,inactive,
CCSc1nnc(NS(=O)(=O)c2ccc(OC)cc2)s1,,,,inactive,inactive,inactive,inactive,
Cc1cc(C)nc(CCNC(=O)c2cc(COc3ccccc3)on2)n1,,,,inactive,inactive,inactive,inactive,
COc1ccccc1N1C(=NC(=O)C(C)Oc2ccccc2)SC2CS(=O)(=O)CC21 (stereo unspecified),,,,inactive,inactive,inactive,inactive,
CCc1ccc(NC(=O)CSc2nc3ccsc3c(=O)n2CCC(=O)O)cc1,148% (active),33% (active),172% (active),inactive,,,,
O=C(NC(=S)N(CC1CCC1)CC1CCCO1)c1cccc([N+](=O)[O-])c1 (stereo unspecified),224% (active),74.5% (active),216% (active),inactive,,,,
CC(C)(C)NC(=O)C(=O)NNC(=O)c1cccc(Br)c1,242% (active),34% (active),229% (active),inactive,,,,
Fc1ccccc1C(c1nnnn1C1CCCC1)N1CCN(Cc2ccccc2)CC1 (stereo unspecified),,,,inactive,inactive,inactive,inactive,
Cc1cccc(C(=O)NC(=S)NNC(=O)COc2ccc(Cl)cc2)c1,140% (active),52% (active),186% (active),inactive,,,,
CCOC(=O)c1sc(NC(=S)NC(=O)c2ccc(OC)cc2)nc1C,,,,inactive,inactive,inactive,inactive,
O=c1c2ccccc2[nH]c(=S)n1CCc1ccccc1,159% (active),,,inactive,,inactive,inactive,
Fc1ccc(SCCc2ccncc2)cc1,,,,inactive,inactive,inactive,inactive,
O=C(NCc1cccs1)C1CC(c2ccccc2O)=NO1 (stereo unspecified),,,,inactive,inactive,inactive,inactive,
CCSC(=S)c1c(C)[nH]n(-c2ccccc2)c1=O,164% (active),30% (active),184% (active),inactive,,,,
Cc1ccc(-n2cnnn2)c2cccnc12,,,,inactive,inactive,inactive,inactive,
CCCNC1=CC(=O)CC(C)(C)C1,,,,inactive,inactive,inactive,inactive,
OC(CNC1CCCCC1)COCCOc1ccc(Br)cc1 (stereo unspecified),,,,inactive,inactive,inactive,inactive,
Cn1cc(-c2nnnn2-c2ccccc2)c(=O)c2ccccc21,,,,inactive,inactive,inactive,inactive,
COc1ccc([N+](=O)[O-])cc1NC(=O)c1cccnc1,,,,inactive,inactive,inactive,inactive,

Compound,activation [1],potentiation [2],potentiation [3],outcome [4],outcome [1],outcome [2],outcome [3],current potentiation [4]
CS(=O)(=O)N1CCC(C(=O)Nc2ccc(OCc3ccccc3)cc2)CC1,,,,inactive,inactive,inactive,inactive,
C=CCC(=O)N1CCC(n2nccc2NC(=O)CCOc2ccccc2)CC1,,,,inactive,inactive,inactive,inactive,
COc1ccccc1-c1cc(C(=O)Nc2cccnc2)no1,314% (active),112% (active),398% (active),inactive,,,,
COc1cc(/C=N/NC(=O)c2ccoc2C)ccc1OCCN1CCCCC1,,23.5% (active),,inactive,inactive,,inactive,
Cn1ccnc1SCC(=O)NC1CC1,,,,inactive,inactive,inactive,inactive,
COc1ccc(CN2C(=O)C(O)(CC(=O)c3ccc4c(c3)OCO4)c3ccccc32)cc1OC (stereo unspecified),,,,inactive,inactive,inactive,inactive,
COc1ccc2cc(CCNC(=O)C3CCCC3)c(=O)[nH]c2c1,,,,inactive,inactive,inactive,inactive,
COc1ccc(C(=O)On2c(-c3ccc(Br)cc3)nc3ccccc3c2=O)cc1,,,,inactive,inactive,inactive,inactive,
O=[N+]([O-])c1cc(CN2CCCC2)ccc1Sc1ccc(Cl)cc1,,,,inactive,inactive,inactive,inactive,
COC(=O)c1c(NS(=O)(=O)Cc2ccccc2)sc2c1CCCC2,196% (active),136% (active),186% (active),inactive,,,,
COC(=O)c1cnn(-c2ccc(Cl)cc2)c1/C=N/NC(N)=S,,,,inactive,inactive,inactive,inactive,
Cc1ccc(-c2nc3ccc(Cl)cc3c(=O)n2O)cc1,558% (active),221% (active),523% (active),inactive,,,,
Oc1ccc(N=Nc2ccc3c(c2)OCCO3)c2ncccc12,310% (active),116% (active),352% (active),inactive,,,,
Cn1nccc1C(=O)NC(=S)Nc1cc(Cl)cc(Cl)c1,141% (active),20.5% (active),178% (active),inactive,,,,
O=c1cc(-c2ccccc2)cc(-c2ccccc2)n1O,254% (active),87.5% (active),322% (active),inactive,,,,
CCc1ccc(/C=C/C(=O)c2cc(Br)ccc(=O)c2O)cc1,203% (active),140% (active),296% (active),inactive,,,,
Oc1c(N=NC(=S)Nc2ccccc2F)c2ccccc2n1Cc1ccccc1F,142% (active),64% (active),169% (active),inactive,,,,
COc1cccc2sc(N(CCCN(C)C)C(=O)c3ccc(S(=O)(=O)N4CCCc5ccccc54)cc3)nc12,,,,inactive,inactive,inactive,inactive,
COc1ccc(OC)c(/C=C2\SC(=S)N(NS(=O)(=O)c3ccc(C)cc3)C2=O)c1,166% (active),102% (active),240% (active),,,,,47.4% (active)
CSc1ccc(/C=N/NC(=O)c2cccs2)cc1,,,,inactive,inactive,inactive,inactive,
